Results from different studies.
Protocols differ between the studies behind these lines.
PPARA: Peroxisome proliferator-activated receptor alpha (PPARA, Homo sapiens, UniProt Q07869)
Tumor necrosis factor receptor superfamily member 9: Tumor necrosis factor receptor superfamily member 9 (Homo sapiens, UniProt Q07011)
gag-pol integrase: Gag-Pol polyprotein, integrase (gag-pol, Human immunodeficiency virus 1, UniProt P12497)
ADRA1B: Alpha-1B adrenergic receptor (ADRA1B, Homo sapiens, UniProt P35368)

CC(C)Oc1cccnc1N(C)C1CCN(Cc2ccc(I)cc2)CC1
Ki (D(2) dopamine receptor (Drd2, Rattus norvegicus, UniProt P61169); ligand displacement, radioligand; cell membranes): 85 nM

O=C(O)C(F)(F)C(F)(F)C(F)(F)C(F)(F)C(F)(F)C(F)(F)C(F)(F)F
EC50 (PPARA; reporter gene, agonist, luciferase): 9500 nM

c1ccc(-c2c[nH]c3ncnc(N4CCOCC4)c23)cc1
IC50 (Serine/threonine-protein kinase 4 (STK4, Homo sapiens, UniProt Q13043); enzyme activity, inhibitor, ADP detection): 35 nM

[Cd+2]
Ki (Protein phosphatase 1A (PPM1A, Homo sapiens, UniProt P35813, D38V); enzyme activity, inhibitor, absorbance; pH 8): 470 nM

CCCC[C@@H]1NC(=O)[C@H](Cc2ccc(O)cc2)NC(=O)[C@@H]2CCCN2C(=O)[C@H](CC(=O)O)NC(=O)[C@H](C)NC(=O)[C@H](Cc2ccccc2)NC(=O)[C@@H]2CSCCC(=O)N3CN(CN(C3)C(=O)CCSC[C@@H](C(=O)N[C@@H](CNC(=O)CCOCCOCCOCCOCCOCCn3cc(CCC(=O)N[C@H]4CSCCC(=O)N5CN6CN(C5)C(=O)CCSC[C@H](NC(=O)[C@@H](CC(=O)O)NC(=O)[C@H](Cc5cccc7ccccc57)NC(=O)[C@@H]5CCCN5C4=O)C(=O)N[C@@H](CCSC)C(=O)N[C@@H](CCCCNC(=N)N)C(=O)N[C@@H](CC(=O)O)C(=O)N[C@@H](Cc4c[nH]c5ccccc45)C(=O)N[C@@H](CO)C(=O)N[C@@H]([C@@H](C)O)C(=O)N4CCC[C@H]4C(=O)N4C[C@H](O)C[C@H]4C(=O)N[C@@H](Cc4c[nH]c5ccccc45)C(=O)N[C@H](C(N)=O)CSCCC6=O)nn3)C(N)=O)NC1=O)C(=O)CCSC[C@H](NC(C)=O)C(=O)N[C@@H](CC(C)(C)C)C(=O)N1CCC[C@H]1C(=O)N[C@@H](CCC(=O)O)C(=O)N[C@H](C)C(=O)N1CCC[C@H]1C(=O)N[C@@H](Cc1ccc(O)cc1)C(=O)N2
Kd (Tumor necrosis factor receptor superfamily member 9; binding, SPR): 3.4 nM

O=C(O)[C@H](Cc1ccc2ccccc2c1)NC(=O)C1(c2ccc(-c3ccccc3)cc2)CCN(CCC(F)(F)F)CC1
IC50 (gag-pol integrase; enzyme activity, inhibitor, TR-FRET): 93500 nM

CC(C)C[C@H](NC(=O)[C@H](Cc1ccccc1)NC(=O)[C@H](Cc1ccc(O)cc1)NC(=O)CNC(=O)[C@H](CCCCN)NC(=O)[C@H](CO)NC(=O)[C@H](CCC(N)=O)NC(=O)CNC(=O)[C@@H](NC(=O)[C@H](CO)NC(=O)[C@@H]1CCCN1C(=O)[C@H](CO)NC(=O)[C@H](CCC(N)=O)NC(=O)[C@H](Cc1ccc(O)cc1)NC(=O)[C@H](CCC(=O)O)NC(=O)[C@H](C)NC(=O)[C@H](CCCCN)NC(=O)[C@@H](N)Cc1ccccc1)C(C)C)C(=O)N[C@@H](Cc1ccccc1)C(=O)N[C@@H](CCCNC(=N)N)C(=O)N1CCC[C@H]1C(=O)N[C@@H](CCCNC(=N)N)C(=O)N[C@@H](CC(N)=O)C(N)=O
IC50 (Neuromedin-U receptor 2 (NMUR2, Homo sapiens, UniProt Q9GZQ4); ligand displacement, radioligand; cell membranes): 0.04 nM

O=C(O)[C@H](Cc1ccc2ccccc2c1)NC(=O)C1(c2ccc(F)cc2)CCN(CCC(F)(F)F)CC1
IC50 (gag-pol integrase; enzyme activity, inhibitor, TR-FRET): 206000 nM

O=S(=O)(O)C(F)(F)C(F)(F)C(F)(F)C(F)(F)C(F)(F)C(F)(F)F
EC50 (PPARA; reporter gene, agonist, luciferase): 61000 nM

CC(C)C[C@H](NC(=O)[C@H](CCCCN)NC(=O)[C@@H]1CCCN1C(=O)[C@@H](N)CCCNC(=N)N)C(=O)N[C@@H](CCCCN)C(=O)O
Ki (ADRA1B; cell-free assay, radioligand): 2900 nM

O=C(Cc1ccccc1)N[C@H](C(=O)O)[C@@H]1N=C(C(=O)O)C(CSC(C(=O)O)c2ccccc2)CS1 (stereo partly drawn)
IC50 (Metallo-beta-lactamase VIM-2 (VIM-2, Escherichia coli, UniProt Q5U7L7); enzyme activity, inhibitor, absorbance): 65600 nM

CCCC[C@@H]1NC(=O)[C@H](Cc2ccc(O)cc2)NC(=O)[C@@H]2CCCN2C(=O)[C@H](CC(=O)O)NC(=O)[C@H](C)NC(=O)[C@H](Cc2ccccc2)NC(=O)[C@@H]2CSCCC(=O)N3CN(CN(C3)C(=O)CCSC[C@@H](C(=O)N[C@@H](C)C(N)=O)NC1=O)C(=O)CCSC[C@H](NC(C)=O)C(=O)N[C@@H](CC(C)(C)C)C(=O)N1CCC[C@H]1C(=O)N[C@@H](CCC(=O)O)C(=O)N[C@H](CCCCNC(=O)CCc1cn(CCOCCOCCOCCOCCOCCC(=O)NCCCC[C@H]3NC(=O)[C@H](Cc4cccc5ccccc45)NC(=O)[C@@H]4CCCN4C(=O)[C@@H](NC(C)=O)CSCCC(=O)N4CN5CN(C4)C(=O)CCSC[C@H](NC3=O)C(=O)N[C@@H](CCSC)C(=O)N[C@@H](CCCCNC(=N)N)C(=O)N[C@@H](Cc3c[nH]cn3)C(=O)N[C@@H](Cc3c[nH]c4ccccc34)C(=O)N[C@@H](CO)C(=O)N[C@@H]([C@@H](C)O)C(=O)N3CCC[C@H]3C(=O)N3C[C@H](O)C[C@H]3C(=O)N[C@@H](Cc3c[nH]c4ccccc34)C(=O)N[C@H](C(N)=O)CSCCC5=O)nn1)C(=O)N1CCC[C@H]1C(=O)N[C@@H](Cc1ccc(O)cc1)C(=O)N2
Kd (Tumor necrosis factor receptor superfamily member 9; binding, SPR): 3.2 nM

Cc1c(C2(c3ccc(C(F)(F)F)nc3)CC2)c[nH]c1C(=O)NC(C)c1nc[nH]n1 (stereo not drawn)
IC50 (Cytochrome P450 2D6 (CYP2D6, Homo sapiens, UniProt P10635); enzyme activity, inhibitor; human, liver microsomes): 17000 nM

CCCC[C@@H]1NC(=O)[C@H](Cc2ccc(O)cc2)NC(=O)[C@@H]2CCCN2C(=O)[C@H](CC(=O)O)NC(=O)[C@H](C)NC(=O)[C@H](Cc2ccccc2)NC(=O)[C@@H]2CSCCC(=O)N3CN(CN(C3)C(=O)CCSC[C@H](NC(C)=O)C(=O)N[C@@H](CC(C)(C)C)C(=O)N3CCC[C@H]3C(=O)N[C@@H](CCC(=O)O)C(=O)N[C@H](CCCCNC(=O)CCc3cn(CCOCCOCCOCCOCCOCCC(=O)N[C@H]4CSCCC(=O)N5CN6CN(C5)C(=O)CCSC[C@H](NC(=O)[C@@H](CC(=O)O)NC(=O)[C@H](Cc5cccc7ccccc57)NC(=O)[C@@H]5CCCN5C4=O)C(=O)N[C@@H](CCSC)C(=O)N[C@@H](CCCCNC(=N)N)C(=O)N[C@@H](CC(=O)O)C(=O)N[C@@H](Cc4c[nH]c5ccccc45)C(=O)N[C@@H](CO)C(=O)N[C@@H]([C@@H](C)O)C(=O)N4CCC[C@H]4C(=O)N4C[C@H](O)C[C@H]4C(=O)N[C@@H](Cc4c[nH]c5ccccc45)C(=O)N[C@H](C(N)=O)CSCCC6=O)nn3)C(=O)N3CCC[C@H]3C(=O)N[C@@H](Cc3ccc(O)cc3)C(=O)N2)C(=O)CCSC[C@@H](C(N)=O)NC1=O
Kd (Tumor necrosis factor receptor superfamily member 9; binding, SPR): 4.47 nM

COCCCN1CCN(c2ccccc2OC)CC1
Ki (ADRA1B; ligand displacement, radioligand): 240 nM
